High-throughput results deposited in PubChem BioAssay by several laboratories.
Autophagy HCS = autophagy modulators in MEF cells, primary screen, imaging, high-content, MEF GFP-LC3. MEF GFP-LC3 puncta imaging; test concentration mostly 10 µM. calls only at 10 µM (by protocol). 190,000 tested, 0.98% active. AID 463193, 2010;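 active means percentage of spot-positive cells more than 3 SD above its plate mean, without a fluorescence outlier flag or 80% toxicity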
Dynein cargo inh = inhibitors of GR-EGFP nuclear translocation, primary screen, dynein cargo transport inhibitor project, imaging, high-content, 3617.4 mouse cells. test concentration mostly 20 µM; stimulated with dexamethasone, 1 µM; stronger effect = lower value. 220,000 tested, 0.47% active. z-score, hits read low;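 active means plate z-score of nuclear minus cytoplasmic receptor signal below a set negative limit, without overly bright fluorescence or cell loss, cut at about -3.5 in these data, passing the limit was not always enough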;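 further: z-score of nuclear minus cytoplasmic ring GR-EGFP intensity difference per well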
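Also added – dexamethasone, 1.0 µM final · Buffer or medium – tet-free, stripped-serum medium · Schedule – induction 48 h, compound 1 h, agonist 30 min · Detection – formaldehyde fixation, Hoechst nuclear stain, 10x automated fluorescence imaging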
PTEN del growth = growth suppression of PTEN-null HCT116, primary screen, cell-based, CellTiter-Glo. HCT116 PTEN-null viability, 60 h; stronger effect = lower value. viability, % at 10 µM. 140,000 tested, 1.2% active. AID 827, 2007;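 active means viability at or below a set limit, 4 SD under the median of all tested compounds, cut at about 3.7% in these data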;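 further: PTEN knockout HCT116 line with beta catenin targeted HCT116 as companion control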
bCat KO growth = primary screen for growth suppressors in beta-catenin knockout HCT116 cells (colon tumor, human); viability, % at 10 µM; 140,000 tested, 1.5% active; HCT116 beta-catenin knockout viability, CellTiter-Glo, 60 h; stronger effect = lower value;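 active means viability at or under a set limit, the compound median less 4 SD, cut at about 6% in these data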
sdo1 growth = growth rescue of sdo1-depleted yeast, primary screen, S. cerevisiae, bone marrow failure model; S. cerevisiae sdo1-depleted JHY4D growth rescue, OD600 30 h; stronger effect = higher value; pdr5 snq2 efflux-pump mutant strain; z-score at 10 µM; 140,000 tested, 0.21% active;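 active means z-score above 3 at both the 24 hr and the 30 hr optical density reads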
sdo1 rescue conf = SDO1-depleted yeast growth rescue, concentration-response, diseases of bone marrow failure, JHY4D, OD600; 440 tested, 44% active; OD recovery (concentration not given with the values); S. cerevisiae JHY4D (SDO1-depleted) growth rescue, 30 h; stronger effect = higher value; efflux-deficient strain, SNQ2 and PDR5 mutated; shares compounds with sdo1 growth;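 active means yeast growth recovered at 30 hours, either rising with dose fitted slope above 0.001 or with average optical density gain above 0.07, some results past the limit were not filed as active; inactive means growth falling with dose or no effect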
Large screens that a line does not name were inactive (follow-up assays come after a bar, where shown). Rows were chosen to be rich in hits. Some 2.2% of all compounds tested hit in one or more screens of this group.

COc1ccc(NS(=O)(=O)c2ccc(NC(=S)NC(=O)c3ccc(Br)cc3)cc2)nn1	none
COC(=O)C(C)N(C(=O)c1cccc2ccccc12)c1c(C)cccc1C (centres undefined)	none
COc1ccc(-n2cnnc2SCc2cnc(-c3ccccc3)s2)cc1	sdo1 growth 3.1 | sdo1 rescue conf inactive
CCC1(C)Cc2ccccc2-c2nc(NCCCO)n(-c3ccccc3)c(=O)c21 (centres undefined)	sdo1 growth 5.8 | sdo1 rescue conf inactive
N#C/C(=C\c1ccc[nH]1)S(=O)(=O)c1ccccc1	none
CCCCOc1ccc(C2OC34CCCCC3C(C#N)(C#N)C2(C#N)C(=N)O4)cc1 (centres undefined)	none
COC(=O)C1=C(NC(=O)c2cccs2)CCS1	none
O=C(CSc1nnc(-c2ccco2)o1)c1ccccc1	none | sdo1 rescue conf inactive
COC(=O)c1ccc(Cn2cc(C(F)(F)F)cc([N+](=O)[O-])c2=O)cc1	none (no result: PTEN del growth, bCat KO growth, sdo1 growth)
CCCCOc1ccc(C(=O)N/N=C/c2ccc(OCCN3CCCCC3)c(OC)c2)cc1	sdo1 growth 9 | sdo1 rescue conf 0.11
C=CCc1cccc2cc(C(=O)NCc3ccc(C(=O)OCC)o3)c(=O)oc12	none
CC(C)(C)c1ccc(C(=O)Nc2cccc3c(=O)[nH][nH]c(=O)c23)cc1	none
Cc1cc(C)c2c3c(sc2n1)C1(CCSCC1)C(C#N)=C(N)O3	none
COC(=O)C(C)N(C(=O)c1cccc(Cl)c1)c1c(C)cccc1C (centres undefined)	sdo1 growth 5.6 | sdo1 rescue conf inactive
OCC1(CC2CCCCO2)CCN(Cc2cccc(O)c2)CC1 (centres undefined)	none (no result: PTEN del growth, bCat KO growth, sdo1 growth)
O=C(COC(=O)Cc1cccs1)Nc1ccccc1	none | sdo1 rescue conf 0.034
CCC(CC)C(=O)Nc1cccc(/C(C)=N\NC(=O)c2ccc(C)s2)c1	none
CC12CCC(C(=O)N(NC(=O)c3cccnc3)C1=O)C2(C)C (centres undefined)	sdo1 growth 6.2 | sdo1 rescue conf inactive
CCOC(=O)CSc1nc(C2CC2)cc(-c2ccc(F)cc2)c1C#N	none
C/C(=N/NC(=O)c1ccc(C)s1)c1cccc(NC(=O)COc2ccc(Cl)cc2Cl)c1	none | sdo1 rescue conf inactive
COc1ccc(Br)cc1C(=O)Nc1cccc(-c2nnc(-c3ccco3)o2)c1	none (no result: PTEN del growth, bCat KO growth, sdo1 growth)
N#Cc1c(C(F)(F)F)cc(-c2ccccc2)nc1SCC(=O)Nc1sc2c(c1C#N)CCC2	Autophagy HCS active | sdo1 rescue conf 0.093
O=C(CN1C(=O)COc2ccccc21)N(CCCN1CCOCC1)CC1CC=CCC1 (centres undefined)	none
COc1ccc(CC(NC(C)=O)C(=O)NC2CCN(S(=O)(=O)c3cccc4ccccc34)CC2)cc1OC (centres undefined)	none | sdo1 rescue conf 0.097
N#CC(C(=O)C1CCCCC1)c1nc2ccccc2[nH]1 (centres undefined)	sdo1 growth 8.8 | sdo1 rescue conf inactive
Cc1cc(NC(=O)COC(=O)c2oc3c(Cl)cccc3c2C)no1	none
O=[N+]([O-])c1cnccc1Nc1cccc(F)c1	none
COc1ccccc1CN=C1NC(=O)C(CC(=O)Nc2ccc(C(C)=O)cc2)S1 (centres undefined)	none (no result: Autophagy HCS, PTEN del growth, bCat KO growth, sdo1 growth)
COc1ccc(CNc2nc3c(c(=O)n(Cc4ccc(Br)cc4)c(=O)n3C)n2C)cc1	none | sdo1 rescue conf inactive
CCC(=O)NC(c1cccs1)c1ccc2cccnc2c1O (centres undefined)	none (no result: PTEN del growth, bCat KO growth, sdo1 growth)
COc1ccc(C(=O)CSc2nnc(Cc3ccccc3)o2)cc1	sdo1 growth 7 | sdo1 rescue conf inactive
O=C(CC1C=Cc2ccccc2N1C(=O)c1ccccc1)c1ccccc1 (centres undefined)	none (no result: Autophagy HCS, PTEN del growth, bCat KO growth, sdo1 growth)
Cc1cc(C)nc(SCC(=O)Nc2ncc(Cc3cccc(Cl)c3)s2)n1	none | sdo1 rescue conf 0.091
O=C(Nc1ccc(S(=O)(=O)N2CCCCCC2)cc1)c1ccco1	none | sdo1 rescue conf inactive
Cc1nc(Oc2ccc(Cl)cc2)c2oc3ccccc3c2n1	none
COc1ccc(NC(=O)COC(=O)/C=C/C(=O)OCC(=O)Nc2ccc(OC)c(Cl)c2)cc1Cl	none | sdo1 rescue conf inactive
O=C1CCC(=O)N1CCC(c1ccc(F)cc1)c1ccco1 (centres undefined)	none
Cc1nnc(SCC(=O)NC(C)c2ccccc2)[nH]c1=O (centres undefined)	none
O=C(CSc1ncnc2c1oc1ccccc12)Nc1ccccc1F	none (no result: Autophagy HCS) | sdo1 rescue conf inactive
O=C(C[n+]1cc(-c2ccc(Cl)cc2)n2c1CCC2)Nc1nc(-c2ccccc2)cs1	none (no result: Autophagy HCS, PTEN del growth, bCat KO growth, sdo1 growth)
CN(C)c1ccc(/C=[N+](\[O-])C2N(c3ccccc3)C(=S)SC2(C)C)cc1 (centres undefined)	sdo1 growth 7.9 | sdo1 rescue conf inactive
N#Cc1c(NC(=S)NC(=O)c2ccccc2)sc2c1CCCC2	none
COc1cc(CNCc2ccccn2)ccc1OCc1cccc(Cl)c1	sdo1 growth 7.7 | sdo1 rescue conf 0.072
Cc1cc(N2CCOCC2)nc(SCC(=O)c2ccccc2)n1	none | sdo1 rescue conf 0.085
COC(=O)c1c(NC(=O)Cc2cccs2)sc2c1CCCC2	sdo1 growth 7.5 | sdo1 rescue conf inactive
O=C1C=C(c2ccccc2)C(=O)N1Nc1ccccc1	none
COc1cc(/C=C/C(=O)c2ccc(NS(=O)(=O)c3ccc(C)cc3)cc2)cc(OC)c1O	sdo1 growth 11 | sdo1 rescue conf inactive
COc1cccc(C(=O)Nc2cccc(-c3nnc(-c4ccco4)o3)c2)c1	bCat KO growth 5.0, sdo1 growth 4.7 | sdo1 rescue conf inactive
COCCn1c(SCc2cnc(-c3ccccc3)s2)nnc1-c1ccncc1	none
CCOc1ccccc1/C=N/Nc1ccccc1[N+](=O)[O-]	none | sdo1 rescue conf inactive
COC(CN(C(=O)CCl)C(C(=O)NC1CCCCC1)c1ccc(C)cc1)OC (centres undefined)	none
CCS(=O)(=O)N1CCN=C1SCc1cccnc1	none (no result: PTEN del growth, bCat KO growth, sdo1 growth)
COc1ccc(-c2nc3nc(C)cc(C)n3n2)cc1	sdo1 growth 13 | sdo1 rescue conf inactive
c1cnc(N2CCSCC2)nc1	sdo1 growth 8.9 | sdo1 rescue conf inactive
CCCCN=c1sc(C(=O)OC)cc(=O)n1CCCC	none
COc1ccc(N(C(=O)c2ccco2)C(C(=O)NC2CCCCC2)c2cccs2)cc1OC (centres undefined)	none
CC(=O)N(c1c(C)n(C)n(-c2ccccc2)c1=O)C1(C(=O)NC2CCCC2)CCCCC1	sdo1 growth 11 | sdo1 rescue conf 0.064
COc1ccc(C(=O)NCCc2cn3ccc(C)cc3n2)cc1	none | sdo1 rescue conf 0.081
